According to ChEMBL document CHEMBL1149244, “Novel azido and isothiocyanato analogues of [3-(4-phenylalkylpiperazin-1-yl)propyl]bis(4-fluorophenyl)amines as potential irreversible ligands for the dopamine transporter” (J Med Chem, 2004):

Target: Sodium-dependent dopamine transporter (Rattus norvegicus, UniProt P23977)
Test: Displacement of [3H]WIN-35428 from DAT in Sprague-Dawley rat striatum
Method in brief: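 Male Sprague-Dawley rat striatal membranes (homogenized in ice-cold modified Krebs-HEPES, pH 7.4; washed by centrifugation), 2.5 mg original wet weight per tube, preincubated 5 min with or without test compound. Nonspecific binding defined with 0.1 mM cocaine. Filtration on BSA-presoaked GF/B filters, scintillation counting. Triplicates. IC50 and Hill coefficient reported.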

Sequence of Sodium-dependent dopamine transporter (P23977 whole entry): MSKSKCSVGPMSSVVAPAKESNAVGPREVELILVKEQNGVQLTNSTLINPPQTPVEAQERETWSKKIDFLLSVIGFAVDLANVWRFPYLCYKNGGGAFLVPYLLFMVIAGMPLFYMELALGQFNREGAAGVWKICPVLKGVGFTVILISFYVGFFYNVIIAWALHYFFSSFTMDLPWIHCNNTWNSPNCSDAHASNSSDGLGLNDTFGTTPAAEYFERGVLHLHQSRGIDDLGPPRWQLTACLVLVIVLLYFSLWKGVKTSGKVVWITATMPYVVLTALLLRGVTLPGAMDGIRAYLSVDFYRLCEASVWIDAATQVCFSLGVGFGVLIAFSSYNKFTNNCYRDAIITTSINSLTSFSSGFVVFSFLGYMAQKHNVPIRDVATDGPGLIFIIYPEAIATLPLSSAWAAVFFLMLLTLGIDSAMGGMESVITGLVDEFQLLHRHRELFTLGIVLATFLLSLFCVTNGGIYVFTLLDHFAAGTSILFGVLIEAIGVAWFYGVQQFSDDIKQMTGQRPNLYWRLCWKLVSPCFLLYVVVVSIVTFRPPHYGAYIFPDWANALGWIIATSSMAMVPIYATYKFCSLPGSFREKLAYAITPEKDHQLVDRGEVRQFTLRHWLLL

| Compound | IC50 [nM] |
| --- | --- |
| [N-]=[N+]=Nc1ccc(CCN2CCN(CCCN(c3ccc(F)cc3)c3ccc(F)cc3)CC2)cc1I | 163 |
| [N-]=[N+]=Nc1ccc(CCN2CCN(CCOC(c3ccccc3)c3ccccc3)CC2)cc1I | 5.61 |
| Fc1ccc(N(CCCN2CCN(Cc3ccc(N=C=S)cc3)CC2)c2ccc(F)cc2)cc1 | 75.4 |
| [N-]=[N+]=Nc1ccc(CCCN2CCN(CCCN(c3ccc(F)cc3)c3ccc(F)cc3)CC2)cc1I | 282 |
| Fc1ccc(N(CCCN2CCN(CCc3ccc(N=C=S)cc3)CC2)c2ccc(F)cc2)cc1 | 68.3 |
| [N-]=[N+]=Nc1ccc(CN2CCN(CCCN(c3ccc(F)cc3)c3ccc(F)cc3)CC2)cc1I | 242 |
| Fc1ccc(N(CCCN2CCN(CCCc3ccc(N=C=S)c(I)c3)CC2)c2ccc(F)cc2)cc1 | 95.5 |
| Fc1ccc(N(CCCN2CCN(CCCc3ccccc3)CC2)c2ccc(F)cc2)cc1 | 19.5 |
| Fc1ccc(N(CCCN2CCN(CCCc3ccc(N=C=S)cc3)CC2)c2ccc(F)cc2)cc1 | 99.8 |
| Fc1ccc(N(CCCN2CCN(CCc3ccc(N=C=S)c(I)c3)CC2)c2ccc(F)cc2)cc1 | 66 |
| Fc1ccc(N(CCCN2CCN(Cc3ccccc3)CC2)c2ccc(F)cc2)cc1 | 29.7 |
